Screening results as filed in PubChem.
The sample as a whole holds a higher share of hits than the screen did.
H69AR growth 86K – growth inhibitors of human H69AR lung tumor cells | H69AR lung tumor viability, ATP luminescence, 72 h; active compounds read low | viability, % at 10 µM | 85,000 tested, 6% active | AID 598;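 active = viability at or below 40%; inactive = viability above 40%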;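 also: multidrug resistant small cell line overexpressing MRP-1 efflux transporter; 100% = mean luminescence of untreated control wells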
bCat KO growth – beta-catenin-lacking colon tumor cell growth suppression | viability, % at 10 µM | AID 818 | 140,000 tested, 1.5% active | HCT116 beta-catenin knockout viability, CellTiter-Glo, 60 h; active compounds read low;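 active = viability at or under a set limit, the compound median less 4 SD, cut at about 6% in these data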;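 also: 0% = Hyamine 1622 control at 20 µM and 100% = untreated cell control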
HCT116 PTEN-null – growth suppressors of cells with PTEN tumor suppressor deletion; HCT116 PTEN-null viability, CellTiter-Glo, 60 h; active compounds read low; viability, % at 10 µM; 140,000 tested, 1.2% active;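 active = viability at or below a set limit, 4 SD under the median of all tested compounds, cut at about 3.7% in these data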;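 also: PTEN knockout HCT116 line with beta catenin targeted HCT116 as companion control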
PTK2B oligo ant – blocks oligomerization of human Pyk2 in cells. Q14289. Q293 cells, Pyk2 FERM NanoBiT luminescence; active compounds read low. z-score (the deposit names both 25 µM and 10 µM). 99,000 tested, 0.83% active. AID 1347419;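 active = Z-score of -3 or lower, scaled per plate to the spread of control and sample wells; inactive = z-score above -3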;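 also: negative z-score means lost luminescence so less FERM oligomerization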
Target sequence (Q14289 whole entry, looked up): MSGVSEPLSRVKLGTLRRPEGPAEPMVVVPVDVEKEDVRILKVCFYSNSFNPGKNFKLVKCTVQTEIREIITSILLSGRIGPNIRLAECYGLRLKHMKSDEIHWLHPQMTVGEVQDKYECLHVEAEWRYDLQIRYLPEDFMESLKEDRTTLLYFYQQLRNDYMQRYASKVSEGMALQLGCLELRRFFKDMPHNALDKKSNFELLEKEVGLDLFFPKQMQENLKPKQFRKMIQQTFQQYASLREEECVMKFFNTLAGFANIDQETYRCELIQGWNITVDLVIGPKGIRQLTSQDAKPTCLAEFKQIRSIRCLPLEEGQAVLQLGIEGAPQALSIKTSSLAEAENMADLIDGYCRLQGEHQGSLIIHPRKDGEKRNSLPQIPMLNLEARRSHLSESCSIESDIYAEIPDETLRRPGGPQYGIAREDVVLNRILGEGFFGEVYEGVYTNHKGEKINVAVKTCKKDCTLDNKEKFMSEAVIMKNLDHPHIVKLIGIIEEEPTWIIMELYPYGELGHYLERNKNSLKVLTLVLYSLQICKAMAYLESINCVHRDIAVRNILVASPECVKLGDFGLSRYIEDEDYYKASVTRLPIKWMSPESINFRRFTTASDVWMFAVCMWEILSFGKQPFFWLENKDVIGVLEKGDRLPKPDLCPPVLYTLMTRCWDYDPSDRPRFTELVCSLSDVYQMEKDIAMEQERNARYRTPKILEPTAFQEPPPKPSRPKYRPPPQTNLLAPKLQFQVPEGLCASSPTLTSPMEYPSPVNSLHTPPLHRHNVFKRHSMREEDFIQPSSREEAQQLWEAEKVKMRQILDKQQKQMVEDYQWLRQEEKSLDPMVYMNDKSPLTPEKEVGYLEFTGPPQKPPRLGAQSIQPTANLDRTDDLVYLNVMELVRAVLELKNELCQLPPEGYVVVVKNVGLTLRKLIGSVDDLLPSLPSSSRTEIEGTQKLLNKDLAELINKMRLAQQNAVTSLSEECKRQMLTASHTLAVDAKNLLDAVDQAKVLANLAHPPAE
Fibroblast inh – blocks proliferation of human lung fibroblasts. LL 47 human lung fibroblast viability, ATP luminescence; active compounds read low. viability, % at 10 µM. 85,000 tested, 1.1% active;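 active = viability at or below 50% in the single dose screen; inactive = viability above 50%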;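 also: compound exposure lasted 72 h before the ATP readout; 100% = median luminescence of untreated cell-only wells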
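Benchmarks: Cell-only wells, no compound | Test system: LL 47 human lung fibroblasts, passage 12 or lower | Input: 1,150 cells/well | Measured by: CellTiter-Glo luminescence measuring cellular ATP | Medium: IMEM, 15% FBS supplement | Schedule: Overnight attachment after seeding, then 72 h compound exposure at 37 °C | Doses: Compound addition at 0.1% DMSO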
HUVEC prolif 384 – human endothelial cell proliferation inhibition. HUVEC proliferation, CellTiter-Glo luminescence, 72 h; active compounds read low. AID 648. viability, % at 10 µM (by protocol). 86,000 tested, 1.1% active;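 active = viability at or below 30%; inactive = viability above 30%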;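 also: 100% = median luminescence of DMSO-only cell control wells on each plate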
* marks the source's active call; other numbers are inactive results; · = no result given.

SMILES | H69AR growth 86K | bCat KO growth | HCT116 PTEN-null | PTK2B oligo ant | Fibroblast inh | HUVEC prolif 384
CC(C)(C)NC(=O)CC(CC(=O)O)c1ccccc1 (stereo not drawn) | 94.4 | 89.7 | 105.8 | · | 93.5 | 96.0
O=[N+]([O-])c1ccc(O)c2ncccc12 | · | 4.1* | 3.9 | · | · | ·
CN1CCN(Cc2nc3c(c(=O)[nH]c(=O)n3C)n2CCc2ccccc2)CC1 | 86.4 | 86.0 | 107.3 | · | 100.4 | 88.7
CCOC(=O)N1CCC(NC(=O)c2cc3c(C)nc4ccccc4c3o2)CC1 | 57.5 | 85.4 | 84.4 | · | 103.3 | 80.3
Cc1ccc(NC(=O)/C=C/c2cccc(C(F)(F)F)c2)cc1 | · | 95.2 | 86.7 | · | · | ·
O=C(Nc1ccc(O)cc1)c1ccc(C(=O)c2ccccc2)o1 | 86.8 | 87.0 | 85.6 | -3.25* | 101.5 | 96.9
CC(=O)Nc1ccc(S(=O)(=O)N/N=C/c2ccc(C)s2)cc1 | · | 90.5 | 106.1 | · | · | ·
CC1CCc2nn(CC(=O)NCCN3CCCCC3C)cc2C1 (stereo not drawn) | 100.9 | 86.4 | 96.5 | · | 99.8 | 99.0
Cc1cc(C(=O)N2CCc3ccccc32)n(-c2ccccc2)n1 | 21.9* | 37.9 | 31.4 | · | 89.0 | 70.8
COc1ccccc1/C=C(/CC(=O)NCc1ccc2c(c1)OCO2)c1nc2ccccc2s1 | · | 87.7 | 75.6 | · | · | ·
c1ccc2cc(CSCc3nc4ccccc4[nH]3)ccc2c1 | · | 66.8 | 73.9 | · | · | ·
O=C(c1ccc(Br)o1)N1CCN(Cc2ccc3c(c2)OCO3)CC1 | 105.8 | 86.3 | 98.9 | 2.05 | 106.8 | 109.4
CCCCNc1nc(N(C)c2ccccc2)nc(-n2ccnc2)n1 | 33.5* | 78.6 | 70.0 | -2.47 | 76.1 | 81.5
COC(=O)C1=C(C)NC(=O)/C1=C\c1cc(C)n(-c2c(C)cccc2C)c1C | 45.8 | 75.8 | 69.2 | -0.74 | 60.2 | 26.6*
CCOC(=O)CSc1nc(C)c2ccc(C)cc2n1 | 86.3 | 83.4 | 91.7 | 0.91 | 107.0 | 100.0
CC(/C=C/C(=O)c1ccc(C)cc1)=C\c1ccccc1 | · | 75.0 | 75.6 | 0.14 | · | ·
COc1ccc(NS(=O)(=O)c2cc(S(C)(=O)=O)ccc2C)cc1 | · | 96.3 | 110.1 | · | · | ·
CCOC(=O)c1[nH]c2cc3c(cc2c1CCCN1C(=O)c2ccccc2C1=O)OCCO3 | 59.1 | 95.1 | 92.8 | -1.04 | 98.5 | 73.7
Cc1ccc(NC(=O)c2cc3c(s2)CCC3)cc1S(=O)(=O)N1CCOCC1 | 72.3 | 90.4 | 72.6 | -3.25* | 88.6 | 89.6
COc1ccc(Cl)c(N2CCN(CCCNC(=O)Nc3ccc(C)cc3)CC2)c1 | 90.2 | 20.9 | 24.6 | 0.86 | 92.9 | 10.3*
CCOC(=O)C1(S(=O)(=O)c2ccc(Cl)cc2)CCN(Cc2ccc(C)cc2)CC1 | · | 70.5 | 83.7 | -0.94 | · | ·
C=CCN1C(=O)/C(=C/c2ccc(OCC(=O)O)cc2)S/C1=N/c1nccs1 | · | 105.0 | 92.6 | · | · | ·
c1ccc(OCCOCCN2CCN(C(c3ccccc3)c3ccccc3)CC2)cc1 | · | 52.0 | 58.0 | · | · | ·
COC(=O)c1ccc(N2CCCCC2)c(NS(=O)(=O)c2ccc(C)cc2)c1 | 76.7 | 34.7 | 52.7 | -1.55 | 100.8 | 89.8
CCOC(=O)C(NC(C)=O)C(OC(C)=O)c1cccc(N(CCO)CCO)c1 (stereo not drawn) | 94.7 | 93.3 | 88.2 | 0.97 | 94.2 | 98.9
SMILES | H69AR growth 86K | bCat KO growth | HCT116 PTEN-null | PTK2B oligo ant | Fibroblast inh | HUVEC prolif 384
CCOc1ccc(C(=O)CC(=O)C(=O)NCCc2ccc(OC)c(OC)c2)cc1 | · | 94.1 | 91.8 | · | · | ·
CN1CCN(Cc2cc(COCc3ccccc3)c3cccnc3c2O)CC1 | 1.8* | 1.1* | 0.8* | 1.23 | 2.8* | 70.8
CCOc1cc2[nH]c(=S)n(CCc3ccc(OC)c(OC)c3)c(=O)c2cc1OCC | 3.0* | 19.6 | 35.7 | -0.05 | 17.1* | 16.3*
Cc1ccc2c(C)nc(Nc3nc(CSc4nnc(C)s4)cc(=O)[nH]3)nc2c1 | 34.6* | 80.2 | 87.3 | -1.68 | 45.6* | 16.6*
Cc1nc2c(c(C)c1C#N)C(=O)c1ccccc1-2 | · | 86.3 | 90.6 | · | · | ·
COc1ccc(C2NC(=O)NC(c3ccccc3)=C2c2nc3ccccc3s2)cc1 (stereo not drawn) | · | 55.1 | 60.5 | -2.91 | · | ·
O=C(Cc1c(F)cccc1Cl)NCC1CCCO1 (stereo not drawn) | 95.5 | 106.6 | 95.8 | 1.44 | 99.2 | 94.7
COCCCNC(=O)c1c(NC(=O)C2COc3ccccc3O2)sc2c1CCCC2 (stereo not drawn) | 34.7* | 91.0 | 80.3 | -0.62 | 100.7 | 76.9
COc1ccc(C(=O)c2c(C)c3ccccc3n2CC(O)CNC(C)C)cc1 (stereo not drawn) | · | 60.9 | 65.5 | · | · | ·
Oc1ccccc1CN1CCC(C(O)(c2ccccc2)c2ccccc2)CC1 | · | 63.3 | 59.2 | · | · | ·
COC(=O)c1sc(NC(=O)c2ccc(Cn3cc(Cl)cn3)o2)c(C#N)c1C | · | 85.5 | 86.2 | 1.46 | 98.1 | 83.5
CN1c2ccccc2C(C)(C)[C@]12C=Cc1cc(O)ccc1O2 | 8.6* | 29.6 | 30.5 | -0.89 | 87.6 | 49.5
Cc1cccc2cc3c(N)c(C(=O)N4CCOCC4)sc3nc12 | 18.3* | 13.2 | 15.9 | 0.19 | 63.7 | 62.1
COc1ccc(-n2c(N)c(C(=O)NCc3ccco3)c3nc4ccccc4nc32)c(OC)c1 | 32.5* | 67.1 | 72.1 | -1.05 | 89.3 | 68.6
c1ccc(-c2nc(N3CCCCCC3)nc(-n3ccnc3)n2)cc1 | 0.9* | 27.6 | 29.2 | -1.81 | 73.8 | 46.4
COc1cccc(-c2nc(CS(=O)(=O)CC(=O)Nc3cccc(C)c3C)c(C)o2)c1 | 1.5* | 92.8 | 96.9 | · | 97.3 | 100.4
CN1C2C=C3C(C#N)=C(N)C(C#N)(C#N)[C@H](c4c(F)cccc4F)[C@H]3C1CC2 (stereo partly drawn) | 17.6* | 52.3 | 61.6 | -0.83 | 97.0 | 92.7
O=C1[C@H]2[C@H]3[C@H](O)[C@H](O)C/C(=N\OC[C@@H](O)COCc4ccco4)[C@@H]3CC[C@H]2C(=O)N1c1ccc(F)cc1F | · | 0.3* | 79.2 | · | · | ·
CC(C)CN=C(NS(=O)(=O)c1ccccc1)C(Cl)(Cl)Cl | · | 4.7* | 4.5 | · | · | ·
CC1Cc2ccccc2N1Cc1nc2cc(Cl)ccc2c(=O)[nH]1 (stereo not drawn) | 25.3* | 66.8 | 70.9 | 0.14 | 81.5 | 74.1
O=C(NC1CCCCC1)c1ccc(CNc2ccccc2)o1 | 89.0 | 86.4 | 103.6 | -0.17 | 94.3 | 90.1
CCOC(=O)Cc1c(C)nc2c(-c3cccc(Br)c3)c[nH]n2c1=O | 28.3* | 13.2 | 11.9 | 0.84 | 63.4 | 4.7*
C=CCn1c(-c2cccnc2Cl)nc2cc(Cl)c(Cl)cc21 | · | 74.9 | 71.6 | -3.26* | · | ·
Cc1nc(Nc2nc(CSc3nc4ccccc4[nH]3)cc(=O)[nH]2)nc2ccccc12 | · | 3.6* | 3.7* | · | · | ·
Cc1ccc(SC(=O)COc2ccccc2C)cc1 | 1.7* | 90.5 | · | 0.21 | 94.2 | 72.6
